From ChEMBL document CHEMBL4699403, “Cyclic boronates as versatile scaffolds for KPC-2 beta-lactamase inhibition” (RSC Med Chem, 2020)

How the values were obtained:
Klebsiella pneumoniae [1] = experiment: Irreversible inhibition of beta lactamase KPC-2 in Klebsiella pneumoniae assessed as off-rate constant using nitrocefin as substrate preincubated for 30 mins followed by substrate addition
Summary of the method: (§1)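 Jump-dilution off-rate assay. 1 μM KPC-2 was preincubated with 8 μM cyclic boronate for 30 min at room temperature, then serially diluted to a final KPC-2 concentration of 500 pM. 50 μM nitrocefin was added and recovery of hydrolysis was monitored at 486 nm in 10 mM HEPES pH 7.5, 150 mM NaCl. koff and half-life were derived from the recovery.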

[2] = Inhibition of beta lactamase KPC-2 in Klebsiella pneumoniae assessed as apparent inhibition constant using nitrocefin as substrate measured without preincubation by Dixon plot analysis; settings: read-out: Ki(app)
Summary of the method: (§2)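 Direct competition assays at 25 °C in 10 mM HEPES pH 7.5, 150 mM NaCl. A range of cyclic boronate concentrations was mixed with 50 μM nitrocefin, and the reaction was started by adding 1 nM KPC-2. Nitrocefin hydrolysis was followed at 486 nm (Δε 20 500 M-1 cm-1). Kiapp and k2/K were both taken from these competition data. Inhibitor stocks were 100 mM in DMSO, diluted in buffer.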

Klebsiella pneumoniae [3] = experiment: Potentiation of cefepime-induced antibacterial activity against Klebsiella pneumoniae Ecl8 transfected with pUBYT vector expressing KPC-2 assessed as cefepime MIC measured after 18 to 24 hrs by CLSI protocol based broth microdilution assay (Rvb >=256 ug/ml); format: functional; settings: time hrs 18-24
Summary of the method: (§3)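 Broth microdilution in cation-adjusted Mueller–Hinton broth per CLSI, triplicate; K. pneumoniae Ecl8 carrying pUBYT with blaKPC-2 under the ISKpn7 promoter. β-Lactam serially diluted with inhibitor fixed at 4 mg per liter (diluted from 100 mM DMSO stock). Incubated at 37 °C for 18 to 24 hours; growth read as absorbance at 600 nm.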

Klebsiella pneumoniae [4] = experiment: Inhibition of beta lactamase KPC-2 in Klebsiella pneumoniae assessed as apparent second order rate constant K2/K using nitrocefin as substrate; summary of the method: as §2
Klebsiella pneumoniae [5] = experiment: Potentiation of meropenem-induced antibacterial activity against Klebsiella pneumoniae Ecl8 transfected with pUBYT vector expressing KPC-2 assessed as meropenem MIC measured after 18 to 24 hrs by CLSI protocol based broth microdilution assay (reference value: 16 ug/ml); format: functional; settings: time hrs 18-24; summary of the method: as §3
[6] = Inhibition of beta lactamase KPC-2 in Klebsiella pneumoniae using nitrocefin as substrate preincubated for 10 mins followed by substrate addition
Summary of the method: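 KPC-2 was preincubated with cyclic boronate for 10 min in 10 mM HEPES pH 7.5, 150 mM NaCl at 25 °C. 50 μM nitrocefin was then added and initial hydrolysis rates were read at 486 nm. IC50 was derived from the inhibitor concentration dependence of these rates. Inhibitor stocks were 100 mM in DMSO, diluted in buffer.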

Klebsiella pneumoniae [7] = experiment: Inhibition of beta lactamase KPC-2 in Klebsiella pneumoniae assessed as irreversible covalent complex formation by measuring half life using nitrocefin as substrate; summary of the method: as §1

Row | Compound | K (Klebsiella pneumoniae [1]) [s⁻¹] | Ki [2] [µM] | MIC (Klebsiella pneumoniae [3]) [µg/mL] | K (Klebsiella pneumoniae [4]) | MIC (Klebsiella pneumoniae [5]) [µg/mL] | IC50 [6] [µM] | T1/2 (Klebsiella pneumoniae [7]) [h]
1 | O=C(NC1CCNCC1)[C@@H]1CC[C@@H]2CN1C(=O)N2OS(=O)(=O)O [RELEBACTAM] | 0.00087 | 1.2 | – | – | – | – | –
2 | NCCN[C@H]1CC[C@H](CC(=O)N[C@H]2Cc3cccc(C(=O)O)c3OB2O)CC1 | – | 1.3 | ≤ 0.125 | 1 10^4/M/s | ≤ 0.125 | 0.037 | –
3 | O=C(O)C[C@@H]1CC[C@H](NC(=O)Cc2cccs2)B(O)O1 [VABORBACTAM] | 0.00016 | 8.5 | ≤ 0.125 | 6.7 10^2/M/s | ≤ 0.125 | 0.035 | 1.2
